Measured values published in ChEMBL document CHEMBL2429791, “Preparation of asymmetric urea derivatives that target prostate-specific membrane antigen for SPECT imaging” (J Med Chem, 2013).
One block for each molecule: values may come before it.

Key:
[1] = biological target: T1, Glutamate carboxypeptidase 2 (Homo sapiens, UniProt Q04609); test: Displacement of [125I]-DCIT from PSMA in human LNCaP cells after 1 hr by gamma counting
LNCaP [2] = test: Biodistribution in LNCAP cells in C.B.-17/Icr […] Jcl mouse xenografted with human LNCAP and PC3 cells after 30 to 60 mins; type: ADME, organism-based; conditions: in vivo
Intestine = test: Biodistribution in intestine of C.B.-17/Icr […] Jcl mouse xenografted with human LNCAP and PC3 cells after 30 to 60 mins; type: ADME, organism-based; conditions: in vivo
Liver (Mus musculus) = test: Biodistribution in liver of C.B.-17/Icr […] Jcl mouse xenografted with human LNCAP and PC3 cells after 30 to 60 mins; conditions: in vivo
PC-3 = test: Biodistribution in PC3 cells in C.B.-17/Icr +/+ Jcl mouse xenografted with human LNCAP and PC3 cells at 25.9 MBq, iv after 30 mins by SPECT/CT analysis in presence of 2-PMPA; type: ADME, organism-based; conditions: in vivo, 0.5 h
In short: (§1)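 Anaesthetised (2.5% isoflurane) LNCaP/PC-3 tumour-bearing mice (20–25 g), kept on a heating pad, given ¹²³I tracer (25.9 MBq in 0.10 mL saline) iv by tail vein, with or without 50 mg/kg 2-PMPA. Pinhole SPECT acquired over 30–64 min (159 keV ±10% window, 32 projections × 60 s, 360°), then CT; images reconstructed by 3D OSEM.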

LNCaP [3] = test: Biodistribution in LNCAP cells in C.B.-17/Icr +/+ Jcl mouse xenografted with human LNCAP and PC3 cells at 25.9 MBq, iv after 30 mins by SPECT/CT analysis in presence of 2-PMPA; type: ADME, organism-based; conditions: in vivo, 0.5 h
In short: as §1

LNCaP [4] = test: Biodistribution in LNCAP cells in C.B.-17/Icr +/+ Jcl mouse xenografted with human LNCAP and PC3 cells at 25.9 MBq, iv after 30 mins by SPECT/CT analysis; type: ADME, organism-based; conditions: in vivo, 0.5 h
In short: as §1

[5] = biological target: T1, Glutamate carboxypeptidase 2; test: Binding affinity to PSMA in human LNCaP cells after 1 hr by gamma counting; type: cell-based
In short: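 LNCaP cells plated at 4 × 10⁵ cells/well and grown 48 h (37 °C/5% CO₂), then washed with RPMI 1640 containing 0.5% BSA. Saturation binding used ¹²⁵I-labelled ligand (specific activity 81.4 kBq/nmol), 1 h at 37 °C; nonspecific binding measured with 100 µM non-radioactive iodinated compound. Cells washed, lysed in 0.2 N NaOH, gamma-counted; Kd from Scatchard plots.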

Kidney [6] = test: Drug excretion in C.B.-17/Icr […] Jcl mouse kidney xenografted with human LNCAP and PC3 cells; type: ADME, tissue-based; conditions: in vivo
Liver = test: Drug excretion in C.B.-17/Icr […] Jcl mouse liver xenografted with human LNCAP and PC3 cells; type: ADME, tissue-based; conditions: in vivo
[7] = Distribution coefficient, log D of the compound; type: physicochemical; conditions: octanol/water
Blood = test: Biodistribution in blood of C.B.-17/Icr […] Jcl mouse xenografted with human LNCAP and PC3 cells after 30 mins; type: ADME, organism-based; conditions: in vivo, 0.5 h
Kidney [8] = test: Biodistribution in kidney of C.B.-17/Icr […] Jcl mouse xenografted with human LNCAP and PC3 cells after 2 mins to 3 hrs; type: ADME, organism-based; conditions: in vivo
In short: (§2)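 ¹²⁵I-labelled tracer given iv by tail vein to mice (22–24 g) bearing LNCaP (left shoulder) and PC-3 (right shoulder) xenografts of about 5–10 mm, grown from 1–5 × 10⁶ cells in 1:1 Matrigel. n=4 per time point; decapitated at 2 min, 30 min, 1, 3, 6 h. Tissues weighed and counted; uptake as %ID/g, mean ± SD.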

LNCaP [9] = test: Biodistribution in LNCAP cells in C.B.-17/Icr +/+ Jcl mouse xenografted with human LNCAP and PC3 cells after 2 mins to 3 hrs; type: ADME, organism-based; conditions: in vivo
In short: as §2

T1 sequence (Q04609 whole entry): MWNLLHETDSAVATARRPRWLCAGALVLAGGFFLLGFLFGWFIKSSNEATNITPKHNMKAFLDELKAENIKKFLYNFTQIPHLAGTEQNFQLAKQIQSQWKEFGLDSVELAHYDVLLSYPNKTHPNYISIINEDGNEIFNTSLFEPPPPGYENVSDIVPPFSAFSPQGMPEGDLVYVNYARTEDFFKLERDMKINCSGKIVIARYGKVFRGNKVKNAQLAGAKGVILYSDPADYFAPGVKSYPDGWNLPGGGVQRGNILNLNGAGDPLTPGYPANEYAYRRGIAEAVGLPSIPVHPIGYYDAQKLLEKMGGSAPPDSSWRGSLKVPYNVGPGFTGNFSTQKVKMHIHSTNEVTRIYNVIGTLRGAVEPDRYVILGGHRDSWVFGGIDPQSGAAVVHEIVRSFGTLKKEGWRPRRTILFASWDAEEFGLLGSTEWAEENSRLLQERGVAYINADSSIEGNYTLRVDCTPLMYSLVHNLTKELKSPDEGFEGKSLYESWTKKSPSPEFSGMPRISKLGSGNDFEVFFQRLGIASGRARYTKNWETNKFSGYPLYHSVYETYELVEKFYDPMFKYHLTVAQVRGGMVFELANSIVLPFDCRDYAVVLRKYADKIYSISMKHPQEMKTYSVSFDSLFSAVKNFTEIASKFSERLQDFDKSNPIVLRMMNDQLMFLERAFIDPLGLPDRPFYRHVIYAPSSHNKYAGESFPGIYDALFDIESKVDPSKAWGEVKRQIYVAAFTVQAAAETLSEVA

- Drug uptake (PC-3): Not Active
- Drug uptake (LNCaP [3]): Not Active
- Drug uptake (LNCaP [4]): Active
Compound: O=C(O)CC[C@H](NC(=O)N[C@@H](CSC1CC(=O)N(CCCC[C@H](NC(=O)CNC(=O)c2cccc([123I])c2)C(=O)O)C1=O)C(=O)O)C(=O)O (some centres undefined)

- Ki [1]: 2.79 nM
Compound: O=C(O)CC[C@H](NC(=O)N[C@@H](CSC1CC(=O)N(CCCC[C@H](NC(=O)c2cccc(I)c2)C(=O)O)C1=O)C(=O)O)C(=O)O (some centres undefined)

- Ki [1]: 4.97 nM
Compound: O=C(O)CC[C@H](NC(=O)N[C@@H](CSC1CC(=O)N(CCCC[C@H](NC(=O)CNC(=O)c2cccc(I)c2)C(=O)O)C1=O)C(=O)O)C(=O)O (some centres undefined)

- Ki [1]: 7.91 nM
Compound: O=C(O)CC[C@H](NC(=O)N[C@@H](CSC1CC(=O)N(CCCCCNC(=O)CNC(=O)c2cccc(I)c2)C1=O)C(=O)O)C(=O)O (some centres undefined)

- Ki [1]: 6.26 nM
Compound: O=C(O)CC[C@H](NC(=O)N[C@@H](CSC1CC(=O)N(CCCC[C@H](NC(=O)CCNC(=O)c2cccc(I)c2)C(=O)O)C1=O)C(=O)O)C(=O)O (some centres undefined)

- Ki [1]: 2.95 nM
Compound: O=C(O)CC[C@H](NC(=O)N[C@@H](CSC1CC(=O)N(CCCC[C@H](NC(=O)CCCNC(=O)c2cccc(I)c2)C(=O)O)C1=O)C(=O)O)C(=O)O (some centres undefined)

- Ki [1]: 2.14 nM
Compound: O=C(O)CC[C@H](NC(=O)N[C@@H](CSC1CC(=O)N(CCCC[C@H](NC(=O)CCCCNC(=O)c2cccc(I)c2)C(=O)O)C1=O)C(=O)O)C(=O)O (some centres undefined)

The next lines start with the molecule.

Compound: O=C(O)CC[C@H](NC(=O)N[C@@H](CS)C(=O)O)C(=O)O
- Ki [1]: 376 nM

Compound: O=C(O)CC[C@H](NC(=O)N[C@@H](CSC1CC(=O)N(CCCCCNC(=O)CNC(=O)c2cccc([125I])c2)C1=O)C(=O)O)C(=O)O (some centres undefined)
- Drug uptake (LNCaP [2]): Active
- Drug uptake (Intestine): Active
- Drug uptake (Liver (Mus musculus)): Active

Compound: CN1C(=O)CC(SC[C@H](NC(=O)N[C@@H](CCC(=O)O)C(=O)O)C(=O)O)C1=O (some centres undefined)
- Ki [1]: 62.1 nM

Compound: CNCC(=O)N[C@@H](CCCCN1C(=O)CC(SC[C@H](NC(=O)N[C@@H](CCC(=O)O)C(=O)O)C(=O)O)C1=O)C(=O)O (some centres undefined)
- Ki [1]: 94.8 nM

Compound: O=C(O)CC[C@H](NC(=O)N[C@@H](Cc1ccc(O)c([125I])c1)C(=O)O)C(=O)O
- Kd [5]: 143 nM

Compound: O=C(O)CC[C@H](NC(=O)N[C@@H](CCCCNCc1ccc([125I])cc1)C(=O)O)C(=O)O
- Drug excretion (Kidney [6]): Active
- Drug excretion (Liver): Not Active
- logD [7]: -2.91
- Drug uptake (Blood): Active
- Drug uptake (Kidney [8]): Active
- Drug uptake (LNCaP [9]): Active
- Kd [5]: 20.4 nM

Compound: O=C(O)CC[C@H](NC(=O)N[C@@H](CSC1CC(=O)N(CCCC[C@H](NC(=O)CNC(=O)c2ccccc2)C(=O)O)C1=O)C(=O)O)C(=O)O (some centres undefined)
- Ki [1]: 8.06 nM
